The whole screen tested about 2,500 compounds, of which about 1,200 (48%) were called active. So high a share suggests a set chosen from earlier hits. The list shows a part of the results. Values without a mark were called inactive.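 Rule for the calls: active = mean activation above the low control average plus 3 SD, as set in the primary screen (cut at about 12% in these data); inactive = the rest.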
molecular target: Troponin I, cardiac muscle (Homo sapiens) + Troponin T, cardiac muscle (Homo sapiens) + Troponin C, slow skeletal and cardiac muscles (Homo sapiens) (UniProt P19429+P45379+P63316); test: calcium sensitizers of cardiac thin filaments – biochemical, IANBD-TnC fluorescence, triplicate, confirmation (AID 504383); conditions: IANBD-labeled cardiac RTF, Ca2+ sensitivity fluorescence; at 7.2 µM; hits give high values; scaled from EC20 to saturating calcium; tested at EC20 calcium, 0.472 mM;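 note: 0% = DMSO at 0.472 mM calcium and 100% = DMSO at 2.9 mM calcium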
In short: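 Assay system: labelled regulated thin filament protein complex; schedule: 15 min compound incubation with filaments at 25 °C; benchmarks: low control EC20 calcium, high control EC100 calcium; reagent: Ca2+ 0.472 mM, EC20 level; doses: one dose, 7.2 µM nominal; evaluation: fluorescence gain scaled between EC20 and EC100 calcium controls; signal: filament fluorescence intensity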

Compound | activation
COCCn1c(=NC(=O)/C=C/c2ccccc2)sc2cc(NC(C)=O)ccc21 | 19.9% (active)
O=C(COC(=O)/C=C/c1ccccc1[N+](=O)[O-])NNC(=O)c1ccc(F)cc1 | 9.23%
NC(=O)c1c[nH]c2ccccc12 | 717% (active)
CCOc1ccc(NC(=O)/C(C#N)=C\c2ccc(N3CCCC3)c(C)c2)cc1 | 1.35%
CN1CCN(S(=O)(=O)c2cccc(C(=O)Oc3cccc(Br)c3)c2)CC1 | 11.4%
CCCN1C(=O)/C(=C\C=C2\N(CC)c3ccccc3C2(C)C)SC1=S | 10.1%
COc1cc(/C=C2/C(=O)NN(c3cccc(F)c3)C2=O)ccc1OC(=O)c1ccco1 | 3.13%
COC(=O)c1cc2c(=O)c3ccccc3oc2nc1/C=C/N(C)C | 5.31%
COC(=O)C1=C(C)NC(=O)/C1=C\N(C)C | 29.9% (active)
CCCCC1=CC2=C(c3ccco3)C(=O)C(C)(OC(=O)c3ccc(OC)cc3)C(=O)C2=CN1CCc1ccccn1 (stereo not given) | 25.8% (active)
NC(=O)C1(NC(=O)[C@@H]2CC3(CC(c4cccc(NC(=O)[C@@H]5CCC(=O)N5)c4)=NO3)CN2C(=O)c2ccccc2)CC1 (stereo not given in full) | 9.17%
Cc1ccc(C(=O)Nc2ccc3c(c2)ncn3C)cc1 | 27.7% (active)
Cc1cc(C=C2C(=O)CCCC2=O)c(C)n1-c1ccccc1 | 3.1%
CC(=NNC(=O)c1ccncc1)c1ccc2ccccc2c1O | 6.88%
COc1cc(OC)c(NC(=O)c2cc3ccccc3cc2O)cc1Cl | 12.7% (active)
CCOC(=O)C(C#N)C(c1cccnc1)c1c(C)[nH][nH]c1=O (stereo not given) | 5.64%
O=C(CNC(=O)C12CC3CC(CC(C3)C1)C2)OCC(=O)N1CCCCC1 | 11.6%
CC[n+]1c(/C=C/N(C)c2ccccc2)oc2ccccc21 | 0.87%
CCOC(=O)c1cc2c(=O)n3ccccc3nc2n(CCOC)c1=NC(=O)c1c(-c2c(F)cccc2Cl)noc1C | 8.32%
COc1ccc(/C=C2\Oc3cc(OCC(=O)N4CCC[C@H]4CO)ccc3C2=O)c(OC)c1 | 13.8% (active)
Cc1c(Br)c(C(=O)N2CCc3ccccc32)nn1C | 3.1%
CCC(=O)Nc1ccc2c(c1)nc(CCN1CCN(C)CC1)n2C | 56% (active)
Cc1c(C(=O)NC2CC2)oc2ccccc12 | 7.6%
C=CCN(C(=O)CNS(=O)(=O)c1ccccc1)C(C(=O)NCCOC)c1ccncc1 (stereo not given) | 16.9% (active)

Compound | activation
COc1ccccc1NC(=O)COC(=O)c1cnc(C)cn1 | 101% (active)
CC/C(=N/Nc1cccc(C)c1)c1cnnc(SC)n1 | 12.7% (active)
Clc1ccccc1N=Nc1ccccn1 | 9.89%
CCN=C(NC#N)SCc1c(F)cccc1Cl | 11.4%
Cc1csc(NS(=O)(=O)c2cccc([N+](=O)[O-])c2)n1 | 10.9%
Cc1cc(Br)c2c(c1)C(O)(N1CCCCC1C)C(=O)N2 (stereo not given) | 12.6% (active)
COc1ccc(-c2nn(-c3ccccc3)cc2/C=N/NC(N)=S)cc1OC | 29% (active)
Cc1ccc(S(=O)(=O)/N=C2/NC(=O)/C(=C/c3cc([N+](=O)[O-])ccc3O)S2)cc1 | 4.75%
CC1(C)NC(=O)N(CCCCOc2ccc(Cl)cc2)C1=O | 0.92%
Cc1ccc(-c2nc(NC(=O)CSc3cc(C)c4ccccc4n3)ns2)cc1 | 4.39%
CCc1ccc[n+](-c2[nH]c(=O)sc2/C=N/NC([S-])=Nc2ccccc2)c1 | 49.2% (active)
CC[n+]1c(/C=C/C=C/N(C(C)=O)c2ccccc2)sc2ccccc21 | 135% (active)
CCCNC(=O)C12CCC(C)(C(=O)C1Br)C2(C)C (stereo not given) | 12.4% (active)
OCCNCc1cccc(OCc2ccc(Cl)cc2)c1 | 173% (active)
COc1cc2c(cc1[N+](=O)[O-])-c1ccccc1C2 | 302% (active)
O=C(Oc1ccc2c(c1)O/C(=C\c1ccncc1)C2=O)c1ccccc1 | 104% (active)
NC(=O)N/N=C/c1ccc(N2CCOCC2)s1 | 3.82%
CC(C)C(C(=O)O)N1C(=O)/C(=C/c2cccn2C)SC1=S (stereo not given) | 21.6% (active)
Nc1ccc2c(O)cc(S(=O)(=O)O)cc2c1 | 16.8% (active)
O=C(c1ccccc1)c1ccncc1 | 5.78%
CC1(C)CC(=O)C2=C(C1)OC(N)=C(C#N)C21CCN(Cc2ccccc2)CC1 | 12.4% (active)
Cc1nnc(SCC(=O)NC(C)(C)C)n1C1CCCCC1 | 45% (active)
CCN1/C(=C2\SC(=S)N(Cc3ccccc3)C2=O)Sc2ccccc21 | -1.47%
CC(=O)Nc1cccc(NC(=O)CSc2nnc(Cc3cccn3C)n2CCc2ccccc2)c1 | 2.51%

Compound | activation
O=C(Cn1c(C(F)(F)F)nc2ccccc21)NCCN1CCCC1 | -3.29%
CCOC(=O)C1C(=O)C=C(/C=C/c2ccc(N(C)C)cc2)CC1c1ccccc1 (stereo not given) | 5.48%
COc1cccc2c1C(=O)c1c(O)c3c(c(O)c1C2=O)CC(O)(C(C)=O)CC3OC1CC(O)C(O)C(C)O1 (stereo not given) | 75.5% (active)
CSc1ccc(C2NC(=O)c3c(sc4c3CCN(C)C4)N2)cc1 (stereo not given) | 22.9% (active)
N#C/C(=C/c1ccc(-c2ccccc2)o1)c1nc(-c2cccs2)cs1 | 105% (active)
CCC(=O)N1CCN(c2nc(C)nc3sc(C)c(C)c23)CC1 | 4.34%
CCOc1ccc(Cn2c3ccc(OC)cc3c3nc4ccccc4nc32)cc1 | 81.5% (active)
COc1ccc(C2C(C(=O)c3ccccc3)N3c4ccccc4C=CC3C2[N+](=O)[O-])cc1 (stereo not given) | 47.8% (active)
COC(=O)CSc1nc2c(c(=O)n(C)c(=O)n2C)n1CCCc1ccccc1 | 147% (active)
CCN(CC)c1ccc(/C=C/C(=O)c2ccc(Br)cc2)cc1 | 11.2%
COc1cc(/C=C2\Oc3cc(O)ccc3C2=O)ccc1O | -0.13%
CC(=O)Nc1ccc(S(=O)(=O)N2CCN3CCCC3C2)cc1 (stereo not given) | 6.53%
COc1ccc(-c2cc(C3CC3)nc(SCC(=O)c3cccs3)c2C#N)cc1 | 8.22%
Nc1ccc2c3c(cccc13)-c1ccccc1-2 | 10%
O=[N+]([O-])c1ccc(N2N=C(c3ccccc3)CC2c2ccccc2O)cc1 (stereo not given) | 127% (active)
CC1=NN(c2ccc(C)c(C)c2)C(=O)/C1=C/c1ccc2c(c1)n(C)c(=O)n2C | 57.9% (active)
CCOc1cccc2c1OC1(C)CC2NC(=O)N1c1cccc(C(=O)NCc2ccccn2)c1 (stereo not given) | 5.07%
CCO/C=C1\N=C(c2ccc(F)cc2)OC1=O | 4.72%
CC(=O)Nc1ccc(S(=O)(=O)NCCC(=O)OCC(=O)c2cc(C)ccc2C)cc1 | 10.1%
O=c1cc(CN2CCCc3ccccc32)nc2sccn12 | 5.39%
COCCNC(=O)[C@H]1C[C@@H]1[C@H](NP(=O)(c1ccccc1)c1ccccc1)c1ccccc1 | 3770% (active)
CCN(CC)C(=O)C1CCC(CNS(=O)(=O)c2cccc3cccnc23)CC1 (stereo not given) | 0.91%
COc1cc(OC)c(OC)cc1/C=C/C(=O)c1ccc(NS(=O)(=O)c2ccc(C)cc2)cc1 | 8.63%
O=C(COc1ccc(Cl)cc1[N+](=O)[O-])N1CCCCC1 | 48.7% (active)

Compound | activation
Oc1[nH]c2ccccc2c1N=Nc1ccccc1 | 26.4% (active)
Cc1occc1C(=O)Nc1cccc([N+](=O)[O-])c1 | 30.8% (active)
CCn1cc([N+](=O)[O-])c(C(=O)Nc2ccn(Cc3ccccc3)n2)n1 | 19.6% (active)
N#Cc1c(-c2ccccc2F)cc(C2CC2)nc1SCC(=O)c1cccs1 | 14.3% (active)
COc1ccc(OC)c(NC(=O)NCCc2cccc(Cl)c2)c1 | 5.54%
COc1ccccc1NC(=O)CC(=O)CSc1nnc(-c2ccc(C)cc2)n1-c1ccccc1 | 3.38%
Cn1cccc1/C=C1\SC(=S)N(CC(=O)O)C1=O | 14.1% (active)
COc1ccc(C2c3ccc(O)cc3Oc3ncn(CCN4CCOCC4)c(=N)c32)cc1OC (stereo not given) | 23% (active)
CCN(CC)c1ccc2cc(-c3nc4ccccc4n3C)c(=O)oc2c1 | 6.19%
Cc1c(O)ccc(/C(Cc2ccc3ccccc3n2)=N\N)c1O | 9.3%
O=C(c1ccccc1)N1CCCCC1 | 8.78%
COc1ccc(-n2c(O)c(/C=N/NS(=O)(=O)c3ccc(C)c([N+](=O)[O-])c3)c3ccccc3c2=O)cc1OC | 3.31%
CCn1c(CNc2ccc(C(=O)O)cc2)nc2ccccc21 | -2.9%
Cc1cccc(OCc2nn[nH]n2)c1C | 9.03%
Cc1ccc2nc3nc(NCC4CCCO4)c(C(=O)NC4CCCC4)cc3c(=O)n2c1 (stereo not given) | 12.9% (active)
COc1ccc(C2C(C(=O)c3cccs3)=C(O)C(=O)N2c2nncs2)cc1 (stereo not given) | 20.1% (active)
CCOC(=O)C1=C(C)N=c2s/c(=C/c3ccc(OCC(=O)O)c(OC)c3)c(=O)n2C1c1ccc(Cl)cc1 (stereo not given) | 16.8% (active)
CC1=C/C(=C\C=C(C#N)C#N)N(C)c2ccccc21 | 8.37%
CCOc1ccc(NC(=S)c2ccncc2)cc1 | 6.9%
CN1CC=C2C(C#N)=C(N)C(C#N)(C#N)[C@H](c3cccs3)[C@H]2C1 | 13.3% (active)
O=C(COC(=O)C1CCC(=O)N1)Nc1ccc(Oc2ccccc2)cc1 (stereo not given) | 5.98%
CC1(C)CC2CC(C)(CN2CC(=O)C(C#N)c2ccccc2)C1 (stereo not given) | 7.07%
O=c1c(/C=C(\O)c2ccc(F)cc2)nc2ccccc2n1-c1ccccc1 | 6.91%

Source: PubChem BioAssay AID504383 (The Scripps Research Institute Molecular Screening Center, 2011)
